Series [1] can be described thus: folding enthalpy; higher = less favourable; fluorescence melt of hairpins on a sequencing array, two-state fit. The settings on record: sodium 0.088 M. Summed up:
(§1)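 With Cy3 and quencher oligos annealed, library hairpins on a sequenced MiSeq flow cell were imaged for Cy3 fluorescence in 50 mM Na-HEPES pH 8.0, 25 mM NaCl, in 2.5 °C steps up to 60 °C. Melting temperature and folding enthalpy were derived from bootstrapped two-state fits of signals normalised to pre-quench Cy3 and to control constructs. Four replicates were combined by inverse variance, with fitted temperatures raised by 9.35 °C to match UV melts.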

Series [2] in a line: melting temperature; fluorescence melt of hairpins on a sequencing array, two-state fit, raised by 9.35 °C to match UV melts. The settings on record: sodium 0.088 M. Summed up: as §1

As to GCAGTAGCGAAAGCTTGC (((..(((....)))))), in series [1], the folding enthalpy is -17.8 kcal/mol. Also, in series [2], the Tm was found to be 45 °C.

With CGAGCGGAAACGCTATCG ((((((....)))..))), the folding enthalpy in series [1] was -13.1 kcal/mol. In series [2], the Tm was 35.1 °C.

GTTCAGCGAAAGCTAAC (((.(((....)))))): the folding enthalpy in series [1] was -13.8 kcal/mol. In series [2], the Tm is 36.4 °C.

With GCTCTCGAAAGAGGAGC ((((((....))).))), the folding enthalpy in series [1] was -29.2 kcal/mol. Moreover, the Tm in series [2] was determined as 50.6 °C.

GGGACGGGAAACCACCCC (((..((....))..))): the folding enthalpy in series [1] was -18.4 kcal/mol. The Tm in series [2] came to 32.1 °C.

Take GCCATGCGAAAGCTCGGC (((..((....))..))): the folding enthalpy in series [1] is -23.6 kcal/mol. In addition, the Tm in series [2] stood at 52.5 °C.

Consider GTTAGTGCGAAAGCAAAC (((..(((....)))))), for which the folding enthalpy in series [1] is -10.6 kcal/mol. Besides, the Tm in series [2] was 28.3 °C.

On to GGGTCTGGAAACAGACCC (((((((....))))))), for which the folding enthalpy in series [1] is -36.1 kcal/mol. Also, the Tm in series [2] came out at 68.8 °C.

As for GATCATAGGAATGATC ((((((....)))))), in series [1], the folding enthalpy was -26 kcal/mol. Further, in series [2], the Tm stood at 44.3 °C.

Consider GTTACAGCGAAAGCTAAC (((..(((....)))))), for which, in series [1], the folding enthalpy is -11.1 kcal/mol. Also, in series [2], the Tm came to 28.2 °C.

Take GACACGGAAACGTGTC ((((((....)))))): the folding enthalpy in series [1] was -34.9 kcal/mol. Moreover, the Tm in series [2] amounted to 67.7 °C.

As for GCCAGTGCGAAAGCAGGC (((..(((....)))))), in series [1], the folding enthalpy is -15.7 kcal/mol. The Tm in series [2] stood at 53.7 °C.

As for GAACACGGAAACGTATTC (((.(((....))).))), the folding enthalpy in series [1] is -22.6 kcal/mol. For the same sequence, the Tm in series [2] was determined as 33 °C.

As to GCAGACGAAAGTCAATGC ((((((....)))..))), the folding enthalpy in series [1] was -19.3 kcal/mol. In series [2], the Tm stood at 43.9 °C.

Turning to GTATTCGAAAGAATATAC ((((((....)))..))), the folding enthalpy in series [1] was -13.8 kcal/mol. Further, the Tm in series [2] came out at 33.5 °C.

Regarding GTCTGCGAAAGCACGGAC ((((((....)))..))), the folding enthalpy in series [1] is -15.2 kcal/mol. Also, the Tm in series [2] was found to be 38.9 °C.

On to GTAGGTGGAAACACCTGC (.(((((....))))).), for which the folding enthalpy in series [1] is -18.5 kcal/mol. For the same sequence, the Tm in series [2] worked out at 53.4 °C.

In the case of GCAAACGAAAGTTTCTGC ((((((....)))..))), the folding enthalpy in series [1] is -14.9 kcal/mol. For the same sequence, in series [2], the Tm was 33.8 °C.

GGTCCACGAAAGTGTACC (((.(((....))).))): the folding enthalpy in series [1] was -21.7 kcal/mol. In addition, in series [2], the Tm amounted to 50 °C.

As for GGACAACGAAAGTTTCC (((.(((....)))))), the folding enthalpy in series [1] was -20.1 kcal/mol. Moreover, the Tm in series [2] is 38.3 °C.

Take GCTGGCGAAAGCCACAGC ((((((....)))..))): the folding enthalpy in series [1] is -13.9 kcal/mol. Further, the Tm in series [2] came to 49.5 °C.

Take GCCAGAGAAATCTGGC ((((((....)))))): the folding enthalpy in series [1] was -31.8 kcal/mol. For the same sequence, the Tm in series [2] worked out at 64.3 °C.

For GATCCGCCAACGGATC ((((((....)))))), the folding enthalpy in series [1] is -36 kcal/mol. Moreover, in series [2], the Tm amounted to 57.7 °C.

On to GCTTTCGAAAGAACGAGC ((((((....)))..))), for which, in series [1], the folding enthalpy is -15.1 kcal/mol. Moreover, the Tm in series [2] was determined as 28.9 °C.

For GCATAGCGAAAGCGACGC ((.(.((....)).).)), the folding enthalpy in series [1] is -34.1 kcal/mol. The Tm in series [2] is 63.7 °C.

For GGGGCCGAAAGGCTGCCC ((((((....)))..))), the folding enthalpy in series [1] is -14.2 kcal/mol. Besides, in series [2], the Tm came out at 46.4 °C.

On to GGTAACGGAAACGCTACC ((((.((....)).)))), for which the folding enthalpy in series [1] was -29.7 kcal/mol. In series [2], the Tm came to 43.7 °C.

With GGGTTAGGAAACTGACCC ((((.((....)).)))), in series [1], the folding enthalpy was -34.6 kcal/mol. For the same sequence, the Tm in series [2] was determined as 50 °C.

As for GTTCGCGGAAACGCAAAC (((.(((....))).))), in series [1], the folding enthalpy was -20.8 kcal/mol. Further, the Tm in series [2] turned out to be 43.7 °C.

As to GATCAAGTTTTGATC ((((((...)))))), the folding enthalpy in series [1] was -29.4 kcal/mol. Also, the Tm in series [2] was 45.4 °C.

As for GATCGAATACTCGATC ((((((....)))))), the folding enthalpy in series [1] was -37.5 kcal/mol. For the same sequence, in series [2], the Tm was found to be 49.9 °C.

For the sequence GCTTTTCCGAAAGGAAGC (((..(((....)))))), in series [1], the folding enthalpy was -10.7 kcal/mol. Further, the Tm in series [2] is 33.7 °C.

With GCCCTTCGAAAGAAGGC (((.(((....)))))), in series [1], the folding enthalpy was -21.4 kcal/mol. The Tm in series [2] amounted to 52.9 °C.

For the sequence GTTCGGCGAAAGCCTAAC (((.(((....))).))), the folding enthalpy in series [1] was -19.2 kcal/mol. Moreover, in series [2], the Tm is 43 °C.

In the case of GTGTAAGGAAACTTGCAC (((.(((....))).))), in series [1], the folding enthalpy was -31 kcal/mol. In series [2], the Tm was 45.1 °C.

On to GGTGGAGGAAACTCTACC (((.(((....))).))), for which the folding enthalpy in series [1] was -35.8 kcal/mol. For the same sequence, the Tm in series [2] is 48 °C.

As to GCGTGGCCACGC ((((....)))), in series [1], the folding enthalpy was -43.9 kcal/mol. For the same sequence, the Tm in series [2] stood at 62.8 °C.
